How the values were obtained:
[1] = molecular target: T1, Angiotensin-converting enzyme (Rattus norvegicus) (UniProt P47820); assay: In vivo oral activity in normotensive rat and percent maximal inhibition of the angiotensin I pressor response; type: functional, organism-based
T1 sequence (whole entry): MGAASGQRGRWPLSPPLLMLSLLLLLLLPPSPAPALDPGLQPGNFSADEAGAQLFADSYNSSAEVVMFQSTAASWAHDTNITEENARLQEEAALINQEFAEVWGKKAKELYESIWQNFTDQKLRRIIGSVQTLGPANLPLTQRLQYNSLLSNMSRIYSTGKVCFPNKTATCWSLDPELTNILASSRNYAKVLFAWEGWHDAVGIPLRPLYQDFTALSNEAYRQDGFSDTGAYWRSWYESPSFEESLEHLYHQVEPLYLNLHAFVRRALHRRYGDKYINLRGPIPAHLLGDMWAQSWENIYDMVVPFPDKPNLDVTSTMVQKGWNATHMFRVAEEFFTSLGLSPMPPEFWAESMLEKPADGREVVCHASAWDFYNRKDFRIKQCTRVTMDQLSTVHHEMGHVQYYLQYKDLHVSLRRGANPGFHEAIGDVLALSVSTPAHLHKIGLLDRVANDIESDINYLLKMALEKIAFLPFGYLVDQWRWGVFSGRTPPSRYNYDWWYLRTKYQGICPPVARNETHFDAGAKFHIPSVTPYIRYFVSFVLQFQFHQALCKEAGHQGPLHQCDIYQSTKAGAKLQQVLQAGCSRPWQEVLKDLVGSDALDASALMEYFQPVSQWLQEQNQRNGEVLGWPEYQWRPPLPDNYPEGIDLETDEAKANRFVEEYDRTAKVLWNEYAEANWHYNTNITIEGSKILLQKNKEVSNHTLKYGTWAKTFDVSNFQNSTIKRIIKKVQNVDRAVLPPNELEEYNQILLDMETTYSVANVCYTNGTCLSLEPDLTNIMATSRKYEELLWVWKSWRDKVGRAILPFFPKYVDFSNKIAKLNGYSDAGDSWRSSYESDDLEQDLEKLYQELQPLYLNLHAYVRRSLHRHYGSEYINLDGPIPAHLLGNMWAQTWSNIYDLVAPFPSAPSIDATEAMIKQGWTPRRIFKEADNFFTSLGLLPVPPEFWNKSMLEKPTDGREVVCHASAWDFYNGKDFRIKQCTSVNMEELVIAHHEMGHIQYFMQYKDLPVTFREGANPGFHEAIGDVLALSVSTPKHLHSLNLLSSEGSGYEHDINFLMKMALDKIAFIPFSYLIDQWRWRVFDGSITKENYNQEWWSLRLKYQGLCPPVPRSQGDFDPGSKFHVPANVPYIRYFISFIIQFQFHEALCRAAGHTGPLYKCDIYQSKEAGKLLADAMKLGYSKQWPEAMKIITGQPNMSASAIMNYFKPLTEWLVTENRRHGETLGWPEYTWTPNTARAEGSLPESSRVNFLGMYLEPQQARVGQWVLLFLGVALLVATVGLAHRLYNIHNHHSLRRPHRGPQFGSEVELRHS
Outline: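 Catheterized conscious, unrestrained male Sprague-Dawley rats (225–275 g), recovered ≥2 weeks. […] Oral dose in 0.1 mL water, 5% NaHCO3 or 1% agar suspension. Aortic pressure read by transducer for up to 280 min. Maximum % inhibition is the mean of four animals per dose.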

[2] = molecular target: T1, Angiotensin-converting enzyme (Rattus norvegicus); assay: In vivo dose required to produce 50% inhibition against angiotensin I in normotensive rat after intravenous administration; type: functional, organism-based
Outline: (§1)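 Conscious, unrestrained male Sprague-Dawley rats (225–275 g) with indwelling aortic and vena caval catheters, recovered ≥2 weeks. […] Compound given iv in 0.1 mL water or 5% NaHCO3, responses followed up to 70 min. Maximum % inhibition is the mean of four rats per dose; ED50 interpolated from plots of ≥3 doses.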

[3] = molecular target: T2, Angiotensin-converting enzyme (Oryctolagus cuniculus, UniProt P12822); assay: Inhibition of rabbit lung angiotensin I converting enzyme (ACE) using hippuryl-histidyl-leucine as substrate; conditions: read-out: I50
T2 sequence (P12822 whole entry): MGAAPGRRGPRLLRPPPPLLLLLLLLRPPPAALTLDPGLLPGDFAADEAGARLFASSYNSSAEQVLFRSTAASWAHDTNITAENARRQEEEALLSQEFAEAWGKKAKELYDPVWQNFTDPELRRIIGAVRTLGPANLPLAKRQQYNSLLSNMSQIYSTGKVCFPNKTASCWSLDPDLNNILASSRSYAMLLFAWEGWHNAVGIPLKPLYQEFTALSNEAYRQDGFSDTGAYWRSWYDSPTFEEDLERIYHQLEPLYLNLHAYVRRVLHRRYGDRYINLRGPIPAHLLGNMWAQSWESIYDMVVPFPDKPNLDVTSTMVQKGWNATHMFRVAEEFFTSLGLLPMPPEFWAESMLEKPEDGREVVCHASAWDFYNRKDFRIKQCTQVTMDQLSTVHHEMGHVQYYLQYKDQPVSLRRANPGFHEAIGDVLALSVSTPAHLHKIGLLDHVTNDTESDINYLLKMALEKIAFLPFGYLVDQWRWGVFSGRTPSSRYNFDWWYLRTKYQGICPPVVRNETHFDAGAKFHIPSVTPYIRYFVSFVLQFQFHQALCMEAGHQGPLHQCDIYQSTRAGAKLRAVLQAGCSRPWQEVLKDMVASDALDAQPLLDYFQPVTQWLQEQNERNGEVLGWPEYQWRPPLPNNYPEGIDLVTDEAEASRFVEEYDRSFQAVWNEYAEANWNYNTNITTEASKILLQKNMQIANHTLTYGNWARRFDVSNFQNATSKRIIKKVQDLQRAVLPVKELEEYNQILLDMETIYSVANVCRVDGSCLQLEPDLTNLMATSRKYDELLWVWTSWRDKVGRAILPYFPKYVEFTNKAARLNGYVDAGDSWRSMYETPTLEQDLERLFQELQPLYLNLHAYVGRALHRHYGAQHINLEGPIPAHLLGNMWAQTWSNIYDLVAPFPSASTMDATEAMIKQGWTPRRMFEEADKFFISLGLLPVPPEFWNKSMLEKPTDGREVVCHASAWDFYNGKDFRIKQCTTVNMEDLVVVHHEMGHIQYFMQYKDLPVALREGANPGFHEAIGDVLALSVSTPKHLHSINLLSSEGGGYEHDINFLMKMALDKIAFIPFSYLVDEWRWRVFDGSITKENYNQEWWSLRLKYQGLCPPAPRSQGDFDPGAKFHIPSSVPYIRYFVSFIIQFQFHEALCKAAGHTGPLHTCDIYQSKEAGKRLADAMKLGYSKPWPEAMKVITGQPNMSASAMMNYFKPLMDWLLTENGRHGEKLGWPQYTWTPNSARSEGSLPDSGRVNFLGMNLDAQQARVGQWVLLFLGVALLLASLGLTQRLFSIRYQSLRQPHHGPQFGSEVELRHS

[4] = molecular target: T2, Angiotensin-converting enzyme; assay: Evaluated for inhibitory activity against rabbit lung angiotensin I converting enzyme (ACE) using hippuryl-histidyl-leucine as substrate; conditions: read-out: I50
[5] = molecular target: T1, Angiotensin-converting enzyme (Rattus norvegicus); assay: In vivo dose required to produce 50% inhibition against angiotensin I (AI) in normotensive rat after intravenous administration; type: functional, organism-based; outline: as §1

Compound	inhibition [1]	ED50 [2]	IC50 [3]	IC50 [4]	ED50 [5]
NCCCC[C@H](OP(=O)(O)CCCCc1ccccc1)C(=O)N1C[C@H](C2CCCCC2)C[C@H]1C(=O)O	15%	0.11 µmol/kg	31 nM		
NCCCC[C@H](OP(=O)(O)CCCCc1ccccc1)C(=O)N1C[C@@H](C2CCCCC2)C[C@H]1C(=O)O	33%	0.06 µmol/kg	11 nM		
NCCCC[C@H](OP(=O)(O)CCCCc1ccccc1)C(=O)N(CC(=O)O)c1ccccc1	53%	0.136 µmol/kg		29 nM	
COc1ccc(N(CC(=O)O)C(=O)[C@H](CCCCN)OP(=O)(O)CCCCc2ccccc2)cc1OC	62%	0.04 µmol/kg	35 nM		
NCCCC[C@H](OP(=O)(O)CCCCc1ccccc1)C(=O)N1[C@H](C(=O)O)C[C@@H]2CCCC[C@@H]21	14%	0.1 µmol/kg	28 nM		
NCCCC[C@H](OP(=O)(O)CCCCc1ccccc1)C(=O)N(CC(=O)O)c1ccc2c(c1)OCO2	69%	0.1 µmol/kg	24 nM		
NCCCC[C@H](OP(=O)(O)CCCCc1ccccc1)C(=O)N1CCS[C@H]1C(=O)O	50%	0.163 µmol/kg	81 nM		
NCCCC[C@H](OP(=O)(O)CCCCc1ccccc1)C(=O)N1C[C@H](c2ccccc2)C[C@H]1C(=O)O			270 nM		
NCCCC[C@H](OP(=O)(O)CCCCc1ccccc1)C(=O)N1C[C@@H](Sc2ccccc2)C[C@H]1C(=O)O	15%	0.047 µmol/kg	3 nM		
NCCCC[C@H](OP(=O)(O)CCCCc1ccccc1)C(=O)N1C[C@@H](c2ccccc2)C[C@H]1C(=O)O	58%	0.037 µmol/kg	3.5 nM		
NCCCC[C@H](OP(=O)(O)CCCCc1ccccc1)C(=O)N(CC(=O)O)C1Cc2ccccc2C1		0.196 µmol/kg		27 nM	
CSC1(SC)C[C@@H](C(=O)O)N(C(=O)[C@H](CCCCN)OP(=O)(O)CCCCc2ccccc2)C1	45%	0.14 µmol/kg	16 nM		
NCCCC[C@H](OP(=O)(O)CCCCc1ccccc1)C(=O)N1CC=C[C@H]1C(=O)O	73%	0.105 µmol/kg	43 nM		
NCCCC[C@H](OP(=O)(O)CCCCc1ccccc1)C(=O)N1CCC[C@H]1C(=O)O	90%	0.063 µmol/kg			
NCCCC[C@H](OP(=O)(O)CCCCc1ccccc1)C(=O)N1CSC[C@H]1C(=O)O	46%	0.124 µmol/kg	91 nM		
NCCCC[C@H](OP(=O)(O)CCCCc1ccccc1)C(=O)N1[C@H](C(=O)O)C[C@@H]2CCC[C@@H]21	41%		26 nM		0.035 µmol/kg
NCCCC[C@H](OP(=O)(O)CCCCc1ccccc1)C(=O)N1c2ccccc2C[C@H]1C(=O)O	13%		4.4 nM		< 0.014 µmol/kg
NCCCC[C@H](OP(=O)(O)CCCCc1ccccc1)C(=O)N1CC2(C[C@H]1C(=O)O)SCCS2	51%	0.018 µmol/kg	1.5 nM		
NCCCC[C@H](OP(=O)(O)CCCCc1ccccc1)C(=O)N(CC(=O)O)C1CCCCC1	31%	0.106 µmol/kg	22 nM		
NCCCC[C@H](OP(=O)(O)CCCCc1ccccc1)C(=O)N1C[C@@H](F)C[C@H]1C(=O)O			160 nM		
CS[C@@H]1C[C@@H](C(=O)O)N(C(=O)[C@H](CCCCN)OP(=O)(O)CCCCc2ccccc2)C1	16%	0.031 µmol/kg	9.3 nM		
NCCCC[C@H](OP(=O)(O)CCCCc1ccccc1)C(=O)N1C[C@H](F)C[C@H]1C(=O)O			320 nM		
NCCCC[C@H](OP(=O)(O)CCCCc1ccccc1)C(=O)N1C[C@H](Sc2ccccc2)C[C@H]1C(=O)O	11%	0.066 µmol/kg	2.6 nM		
NCCCC[C@H](OP(=O)(O)CCCCc1ccccc1)C(=O)N1COC[C@H]1C(=O)O		0.677 µmol/kg	145 nM		
NCCCC[C@H](OP(=O)(O)CCCCc1ccccc1)C(=O)N1C[C@H](O)C[C@H]1C(=O)O		0.339 µmol/kg	140 nM		
NCCCC[C@H](OP(=O)(O)CCCCc1ccccc1)C(=O)N1C[C@@H](O)C[C@H]1C(=O)O	69%	0.033 µmol/kg	25 nM		
COc1ccc(N(CC(=O)O)C(=O)[C@H](CCCCN)OP(=O)(O)CCCCc2ccccc2)cc1	40%	0.043 µmol/kg	39 nM		
NCCCC[C@H](OP(=O)(O)CCCCc1ccccc1)C(=O)N1C[C@@H](Cc2ccccc2)C[C@H]1C(=O)O	14%	0.026 µmol/kg	1 nM		
CS[C@H]1C[C@@H](C(=O)O)N(C(=O)[C@H](CCCCN)OP(=O)(O)CCCCc2ccccc2)C1	8%	0.059 µmol/kg	9.7 nM		
NCCCC[C@H](OP(=O)(O)CCCCc1ccccc1)C(=O)N1CC(F)(F)C[C@H]1C(=O)O	49%	0.162 µmol/kg	170 nM		
